ChEMBL document CHEMBL1255380, “Small molecule-mediated disruption of Wnt-dependent signaling in tissue regeneration and cancer” (Nat Chem Biol, 2009)
Values belong to the compound of their own block, whether it stands above or below them. The source made the active and inactive calls. The calls are words filed in the database; no cut-off is given here.

Key:
[1] = molecular target: T1, Protein-serine O-palmitoleoyltransferase porcupine (Homo sapiens) (UniProt Q9H237); assay: Inhibition of porcn in HEK293 cell lysate by Western blot analysis; format: cell-free
T1 sequence (whole entry): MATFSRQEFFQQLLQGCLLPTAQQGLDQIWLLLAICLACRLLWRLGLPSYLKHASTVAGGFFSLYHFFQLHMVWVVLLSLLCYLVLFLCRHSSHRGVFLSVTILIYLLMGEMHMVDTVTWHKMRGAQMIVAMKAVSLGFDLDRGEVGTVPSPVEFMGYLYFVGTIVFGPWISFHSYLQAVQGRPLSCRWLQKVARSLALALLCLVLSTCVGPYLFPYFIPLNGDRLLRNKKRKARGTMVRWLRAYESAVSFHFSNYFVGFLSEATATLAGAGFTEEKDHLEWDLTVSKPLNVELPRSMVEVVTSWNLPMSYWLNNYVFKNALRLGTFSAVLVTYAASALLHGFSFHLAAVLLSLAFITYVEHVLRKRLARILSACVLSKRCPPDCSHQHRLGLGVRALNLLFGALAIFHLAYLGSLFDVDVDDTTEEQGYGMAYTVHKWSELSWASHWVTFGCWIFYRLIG
Outline: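 Lysate (10mM Na2HPO4 pH7.4, […], 1% NP-40) of HEK293 cells transfected with Porcn-myc preincubated 1 hr at 4°C with DMSO, linker or competitor, then NeutrAvidin resin plus biotinylated probe (0.17 mM); rotated overnight at 4°C, washed, eluate analysed by Western blot.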

[2] = molecular target: T1, Protein-serine O-palmitoleoyltransferase porcupine (Homo sapiens); assay: Inhibition of porcn-mediated Shh palmitoylation in human DLD1 lysate by detergent solubility fractionation assessed as [3H]palmitate incorporation at 2.5 uM by autoradiography method
[3] = Inhibition of Wnt3A/[…] pathway activity in mouse L cell expressing Wnt3a assessed as inhibition of […] accumulation at 5 uM after 24 hrs by Western blot analysis; format: cell-based
[4] = Inhibition of Wnt3A/[…] pathway activity in mouse L cell expressing Wnt3a assessed as decrease in phosphorylated Dvl2 level at 5 uM after 24 hrs by Western blot analysis; format: cell-based
[5] = Inhibition of Wnt3A/[…] pathway activity in mouse L cell expressing Wnt3a assessed as decrease in phosphorylated Lrp6 level at 5 uM after 24 hrs by Western blot analysis; format: cell-based
Danio rerio = species: Danio rerio; assay: Inhibition of caudal fin regeneration after mechanical resection in zebrafish at 10 uM after 7 days; format: functional, organism-based
Outline: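 Zebrafish 3-6 months old anaesthetized in 0.02% Tricaine; half of caudal fin resected with razor blade; kept at 28°C in tank water with 10μM compound or DMSO; water and compound replenished daily over assay period.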

[6] = Inhibition of Notch pathway in mouse L cells at 2.5 uM
Axin-2 (Homo sapiens) [7] = molecular target: Axin-2 (Homo sapiens) (UniProt Q9Y2T1); assay: Induction of Axin2 accumulation in human DLD1 cells by Western blot analysis; format: cell-based; conditions: DLD-1
Outline: (§1)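 DLD-1 cells exposed to IWR compound at 10μM for a 48 hr assay period; protein levels assessed by Western blot of cell lysates.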

[8] = Inhibition of Wnt3A/[…] pathway activity in mouse L cell expressing Wnt3a assessed as inhibition of […] accumulation at 10 uM after 24 hrs by Western blot analysis; format: cell-based
[9] = Inhibition of Wnt3A/[…] pathway activity in mouse L cell expressing Wnt3a assessed as decrease in phosphorylated Dvl2 level at 10 uM after 24 hrs by Western blot analysis; format: cell-based
[10] = Inhibition of Wnt3A/[…] pathway activity in mouse L cell expressing Wnt3a assessed as decrease in phosphorylated Lrp6 level at 10 uM after 24 hrs by Western blot analysis; format: cell-based
[11] = Inhibition of Wnt2/beta-[…] pathway activity in mouse L cell expressing Wnt2 and STF assessed as decreased firefly luciferase reporter expression; format: cell-based
[12] = Inhibition of Wnt1/beta-[…] pathway activity in mouse L cell expressing Wnt1 and STF assessed as decreased firefly luciferase reporter expression; format: cell-based
[13] = Inhibition of Wnt3A/[…] pathway activity in mouse L cell expressing Wnt3A and STF assessed as decreased firefly luciferase reporter expression; format: cell-based
Outline: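 L-Wnt-STF cells (mouse L-cells stably carrying SuperTopFlash firefly luciferase reporter, control reporter and Wnt3A expression construct), ~5K per well; compounds added 24 hrs after seeding; luciferase activities read 24 hrs later; IC50s calculated from these dose-dependent assays.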

DLD-1 [14] = assay: Decrease in beta-[…] accumulation in human DLD1 cells expressing in APC mutant; format: functional, cell-based
Axin-2 (Homo sapiens) [15] = molecular target: Axin-2 (Homo sapiens) (UniProt Q9Y2T1); assay: Induction of Axin2 stabilization in human DLD1 cells assessed as inhibition of Wnt/beta-[…] pathway; format: cell-based; conditions: DLD-1
Axin-2 (Homo sapiens) [16] = molecular target: Axin-2 (Homo sapiens) (UniProt Q9Y2T1); assay: Binding affinity to Axin2 IWR-IS in HEK293 cells; format: cell-based
Axin-2 (Homo sapiens) [17] = molecular target: Axin-2 (Homo sapiens) (UniProt Q9Y2T1); assay: Binding affinity at Axin2 in HEK293 cells by Western blot method; format: cell-based
NCI-H460 = assay: Antiproliferative activity against human H460 cells assessed as cellular ATP levels after 6 days by Cell-Titer Glow assay; format: functional, cell-based
Outline: (§2)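 Cancer cells seeded at 2.5K cells/well with carrier or compound, 0.5% DMSO final; medium with compound changed every 24 hrs for 5 days; on day 6 cellular ATP quantified by CellTiter-Glo luminescence.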

DLD-1 [18] = assay: Antiproliferative activity against human DLD1 cells assessed as cellular ATP levels after 6 days by Cell-Titer Glow assay; format: functional, cell-based; outline: as §2
DU-145 = assay: Antiproliferative activity against human DU145 cells assessed as cellular ATP levels after 6 days by Cell-Titer Glow assay; format: functional, cell-based; outline: as §2
DLD-1 [19] = assay: Antiproliferative activity against human DLD1 cells overexpressing beta-[…] assessed as renilla luciferase activity after 6 days; format: functional, cell-based
Axin-1 (Homo sapiens) [20] = molecular target: Axin-1 (Homo sapiens) (UniProt O15169); assay: Induction of Axin1 protein stabilization in human DLD1 cells by Western blot analysis; format: cell-based; conditions: DLD-1; outline: as §1
Axin-1 (Homo sapiens) [21] = molecular target: Axin-1 (Homo sapiens) (UniProt O15169); assay: Induction of Axin1 protein stabilization in human H460 cells by Western blot analysis; format: cell-based
[22] = molecular target: T1, Protein-serine O-palmitoleoyltransferase porcupine (Homo sapiens); assay: Displacement of IWP-PB from porcn in HEK293 lysate by Western blot analysis
[23] = molecular target: T1, Protein-serine O-palmitoleoyltransferase porcupine (Homo sapiens); assay: Inhibition of porcn-mediated Lrp6 maturation in human DLD1 lysate by detergent solubility fractionation assessed as [3H]palmitate incorporation at 2.5 uM by autoradiography method

Axin-2 (Homo sapiens), sequence (Q9Y2T1 whole entry): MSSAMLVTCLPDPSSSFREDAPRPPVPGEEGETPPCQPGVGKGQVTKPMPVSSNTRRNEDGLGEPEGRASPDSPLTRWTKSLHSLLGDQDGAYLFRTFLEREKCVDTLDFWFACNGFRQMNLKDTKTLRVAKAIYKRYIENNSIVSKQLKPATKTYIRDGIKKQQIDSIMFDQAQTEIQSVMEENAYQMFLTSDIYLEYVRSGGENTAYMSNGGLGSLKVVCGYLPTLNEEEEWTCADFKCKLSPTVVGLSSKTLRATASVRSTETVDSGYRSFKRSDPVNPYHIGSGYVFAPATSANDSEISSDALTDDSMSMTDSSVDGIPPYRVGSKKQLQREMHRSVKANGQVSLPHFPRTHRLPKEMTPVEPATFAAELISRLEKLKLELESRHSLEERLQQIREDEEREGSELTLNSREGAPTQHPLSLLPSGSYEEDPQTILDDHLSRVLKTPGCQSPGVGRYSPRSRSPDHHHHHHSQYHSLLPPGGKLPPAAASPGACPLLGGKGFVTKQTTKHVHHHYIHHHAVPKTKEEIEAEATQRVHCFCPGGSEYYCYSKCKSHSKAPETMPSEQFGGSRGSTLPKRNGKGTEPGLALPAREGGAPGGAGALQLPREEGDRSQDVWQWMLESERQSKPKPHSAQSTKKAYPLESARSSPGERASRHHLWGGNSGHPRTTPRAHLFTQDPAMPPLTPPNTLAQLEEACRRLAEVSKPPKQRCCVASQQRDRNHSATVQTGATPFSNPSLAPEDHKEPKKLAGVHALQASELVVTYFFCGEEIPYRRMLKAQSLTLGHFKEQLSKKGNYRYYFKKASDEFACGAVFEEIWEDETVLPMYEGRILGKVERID
Axin-1 (Homo sapiens), sequence (O15169 whole entry): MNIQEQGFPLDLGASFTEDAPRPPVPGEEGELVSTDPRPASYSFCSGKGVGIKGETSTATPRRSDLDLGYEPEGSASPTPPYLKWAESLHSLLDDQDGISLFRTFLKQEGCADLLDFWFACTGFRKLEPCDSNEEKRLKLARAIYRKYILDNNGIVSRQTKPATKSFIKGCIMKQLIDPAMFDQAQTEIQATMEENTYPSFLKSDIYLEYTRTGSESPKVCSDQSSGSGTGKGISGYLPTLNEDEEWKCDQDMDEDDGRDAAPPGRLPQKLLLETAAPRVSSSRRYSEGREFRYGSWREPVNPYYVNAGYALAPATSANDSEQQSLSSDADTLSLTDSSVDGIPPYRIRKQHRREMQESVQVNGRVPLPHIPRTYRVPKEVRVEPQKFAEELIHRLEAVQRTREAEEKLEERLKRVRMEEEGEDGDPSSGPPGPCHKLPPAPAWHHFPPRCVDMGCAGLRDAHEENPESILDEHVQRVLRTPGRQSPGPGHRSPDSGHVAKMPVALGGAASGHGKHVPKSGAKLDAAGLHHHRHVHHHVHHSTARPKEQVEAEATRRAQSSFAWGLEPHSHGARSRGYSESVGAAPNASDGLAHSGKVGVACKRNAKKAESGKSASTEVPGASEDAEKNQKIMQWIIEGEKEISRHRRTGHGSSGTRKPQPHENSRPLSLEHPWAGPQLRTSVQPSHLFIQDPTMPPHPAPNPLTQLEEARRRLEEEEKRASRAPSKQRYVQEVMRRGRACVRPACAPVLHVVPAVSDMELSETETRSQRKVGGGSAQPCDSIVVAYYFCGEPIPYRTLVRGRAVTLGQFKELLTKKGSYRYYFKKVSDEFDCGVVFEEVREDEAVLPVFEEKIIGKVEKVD

Inhibition (active/inactive) [1]: Active
Structure (SMILES): CC1Cc2nc(SCC(=O)Nc3nc4ccccc4s3)n(Cc3ccccc3)c(=O)c2S1 (stereo unspecified)

inhibition [2]: inactive
Structure (SMILES): Cc1ccc2nc(NC(=O)CSc3nc4c(c(=O)n3-c3ccc(F)cc3)SCC4)sc2c1
inhibition [3]: Active
inhibition [4]: Active
inhibition [5]: Active
inhibition (Danio rerio): inactive
inhibition [6]: inactive

inhibition [2]: inactive
Structure (SMILES): COc1ccccc1-n1c(SCC(=O)Nc2nc3ccc(C)cc3s2)nc2c(c1=O)SCC2
inhibition [3]: Active
inhibition [4]: Active
inhibition [5]: Active
inhibition (Danio rerio): inactive
inhibition [6]: inactive

Activity (Axin-2 (Homo sapiens) [7]): Active
Structure (SMILES): O=C(NC1CCCC1)c1ccc(Cn2c(=O)c3ccccc3n(Cc3cc(=O)n4ccccc4n3)c2=O)cc1
inhibition [8]: Active
inhibition [9]: inactive
inhibition [10]: inactive
inhibition [11]: Active
inhibition [12]: Active
inhibition [13]: Active
inhibition (DLD-1 [14]): Active

Activity (Axin-2 (Homo sapiens) [15]): inactive
Structure (SMILES): O=C(O)c1ccc(N2C(=O)[C@@H]3[C@H](C2=O)[C@@H]2C=C[C@H]3C2)cc1
inhibition (Danio rerio): inactive

Inhibition (active/inactive) [1]: Active
Activity (Axin-2 (Homo sapiens) [16]): Active
Activity (Axin-2 (Homo sapiens) [17]): Active
Structure (SMILES): Cc1ccc2nc(NC(=O)CSc3nc4c(c(=O)n3-c3ccc(CNC(=O)CCOCCOCCOCCNC(=O)CCCC[C@@H]5SC[C@@H]6NC(=O)N[C@@H]65)cc3)SCC4)sc2c1

Inhibition (active/inactive) [1]: Active
Structure (SMILES): O=C(CSc1nc2c(c(=O)n1-c1ccccc1)SCC2)Nc1nccs1

Activity (Axin-2 (Homo sapiens) [7]): Active
Structure (SMILES): N#Cc1ccccc1Cn1c(=O)n(CC2CCC(C(=O)NCc3ccccc3)CC2)c(=O)c2ccccc21 (stereo unspecified)
inhibition [8]: Active
inhibition [9]: inactive
inhibition [10]: inactive
inhibition [11]: Active
inhibition [12]: Active
inhibition [13]: Active
inhibition (DLD-1 [14]): Active

Activity (Axin-2 (Homo sapiens) [15]): inactive
Structure (SMILES): O=C(Nc1cccc2cccnc12)c1ccc(N2C(=O)[C@@H]3[C@H](C2=O)[C@H]2C=C[C@@H]3C2)cc1
inhibition (Danio rerio): inactive

Activity (Axin-2 (Homo sapiens) [7]): Active
Activity (Axin-1 (Homo sapiens) [20]): Active
Activity (Axin-1 (Homo sapiens) [21]): Active
Structure (SMILES): Cc1cccc2nc(Cn3c(=O)n(CC4CCC(C(=O)NCc5ccccc5)CC4)c(=O)c4ccccc43)cc(=O)n12 (stereo unspecified)
inhibition [8]: Active
inhibition [9]: inactive
inhibition [10]: inactive
inhibition [11]: Active
inhibition [12]: Active
inhibition [13]: Active
inhibition (Danio rerio): Active
inhibition (DLD-1 [14]): Active
Activity (NCI-H460): inactive
Activity (DLD-1 [18]): Active
Activity (DU-145): Active
Activity (DLD-1 [19]): inactive

Inhibition (active/inactive) [1]: Active
Structure (SMILES): Cc1ccc2nc(NC(=O)CSc3nc4c(c(=O)n3Cc3ccccc3)SCC4)sc2c1

inhibition [22]: Active
inhibition [23]: inactive
inhibition [2]: inactive
Structure (SMILES): COc1ccc(-n2nc(C(=O)NCC(=O)Nc3nc4ccc(OC)cc4s3)c3ccccc3c2=O)cc1
inhibition [3]: Active
inhibition [4]: Active
inhibition [5]: Active
inhibition (Danio rerio): inactive
inhibition [6]: inactive
